Source: PubChem BioAssay (Sanford-Burnham Center for Chemical Genomics)
Sampled rows, rich in hits. Any-hit rate of the full collection: about 2.3%.
SKN-1 block: suppressors of acrylamide-induced Pgst-4::GFP reporter in worms, primary screen, SKN-1 inhibitor project, whole organism, uHTS, GFP/RFP fluorescence ratio, strain VP596; AID 624304, 2012; inhibition, % at 21.8 µM; actives 0.49% (n = 360,000); C. elegans VP596 Pgst-4::GFP/RFP ratio, 24 h;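 active means interference check ratio from 0.5 to 1.5 plus GFP to RFP signal ratio inhibition reaching or exceeding a fixed threshold, cut at about 30% in these data, passing the limit was not always enough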
DNMT1 inh: human DNMT1 methyltransferase inhibitors, primary screen, biochemical, molecular beacon, fluorescence, HinP1I cleavage, uHTS. actives 0.83% (n = 360,000). AID 588458, 2011. inhibition (reported as % activation of signal), % at 10 µM. DNA (cytosine-5)-methyltransferase 1 (Homo sapiens), P26358; in the data active means inhibition above about 50%
SUMO1 PPI mod: modulators of SUMO1 protein-protein interactions, primary screen, biochemical, uHTS; AID 602429, 2012; SUMO1 binding to a labelled peptide, TR-FRET, 1 h; inhibition, % at 20 µM; actives 0.33% (n = 360,000); Small ubiquitin-related modifier 1 (Homo sapiens), P63165; in the data active means inhibition above about 37%
MT1-MMP act inh: blockers of MT1-MMP proenzyme processing, primary screen, HT1080 RFP-PRO-GFP cells, GFP/RFP fluorescence. Matrix metalloproteinase-14 (Homo sapiens), P50281. GFP/RFP ratio fluorescence, overnight; percent of plate control window, DMSO zero. GFP/RFP ratio change, % at 20 µM. actives 0.061% (n = 360,000). AID 651647, 2012;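 active means GFP/RFP ratio change of at least 30% with cell ATP level not reduced by more than half and red fluorescence within 50% of control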
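Assay system: HT1080 cells carrying an RFP-PRO-GFP reporter | Dosing: Single dose of 20 µM compound, 1% DMSO final | Incubation: Cells overnight before dosing, compound overnight, 37 °C, 5% CO2 | Evaluation: GFP/RFP fluorescence ratio | Control set: DMSO and RFP-L50D-GFP cell wells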
CSN inh: inhibitors of CSN-mediated cullin deneddylation, primary screen, biochemical, fluorescence polarization, uHTS; COP9 signalosome complex subunit 5 (Homo sapiens), Q92905; Purified CSN, SCF-Nedd8-OG deneddylation; inhibition, % at 12.5 µM; actives 0.38% (n = 360,000); AID 651999, 2013;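 active means pattern-corrected inhibition above about 35%, with an unprinted fluorescence ratio check between 0.5 and 1.5, limit read from the data, passing the limit was not always enough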
Target sequence (Q92905 whole entry, looked up, one chain of several): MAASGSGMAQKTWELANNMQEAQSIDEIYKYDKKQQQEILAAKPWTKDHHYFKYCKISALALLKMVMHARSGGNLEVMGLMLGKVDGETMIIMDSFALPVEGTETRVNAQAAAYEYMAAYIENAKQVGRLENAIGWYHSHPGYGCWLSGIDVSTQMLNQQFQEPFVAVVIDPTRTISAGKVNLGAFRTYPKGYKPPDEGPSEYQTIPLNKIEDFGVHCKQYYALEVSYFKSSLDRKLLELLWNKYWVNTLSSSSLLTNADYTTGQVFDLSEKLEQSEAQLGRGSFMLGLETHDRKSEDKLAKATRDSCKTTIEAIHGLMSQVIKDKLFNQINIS
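Assay system: purified human Csn5 enzyme expressed in HEK293T cells; Input: 0.24 nM Csn5 enzyme, final concentration; Reagent: 10 nM SCFSkp2-Nedd8OG; Compound dosing: 12.5 µM single point; Times: reaction 90 min, room temperature; Technique: fluorescence polarization readout.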
Rpn11 block: Rpn11 (PSMD14) deubiquitinase inhibitors, primary screen, biochemical, fluorescence polarization, uHTS | human 26S proteasome, Ub4-pepOG fluorescence polarization; 20S core pre-blocked with epoxomicin | 26S proteasome non-ATPase regulatory subunit 14 (Homo sapiens), O00487 | inhibition, % at 20 µM | actives 0.59% (n = 360,000) | AID 588493, 2011;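 active means inhibition at 20 µM, scaled to each plate's controls, above about 33%, limit read from the data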
Target sequence (O00487 whole entry, looked up): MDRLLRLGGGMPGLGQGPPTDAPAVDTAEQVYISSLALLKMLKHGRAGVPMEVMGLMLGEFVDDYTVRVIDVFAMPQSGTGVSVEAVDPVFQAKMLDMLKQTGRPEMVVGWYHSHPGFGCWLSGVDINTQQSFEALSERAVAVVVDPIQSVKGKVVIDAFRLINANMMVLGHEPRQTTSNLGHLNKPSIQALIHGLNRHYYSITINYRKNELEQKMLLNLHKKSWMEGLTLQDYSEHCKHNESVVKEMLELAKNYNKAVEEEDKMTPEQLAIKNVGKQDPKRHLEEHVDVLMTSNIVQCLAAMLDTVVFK
Large screens that a line does not name were inactive.

Cn1nc(C(F)(F)F)cc1-c1ccc(/C=C(\C#N)C(=O)c2ccccc2)s1	CSN inh 67.7 (not shown: Rpn11 block)
O=C(O)CP(=O)(c1ccccc1)c1ccccc1	SUMO1 PPI mod 46
CC(C)CNC(=O)NC(=O)COc1c(F)c(F)cc(F)c1F	none
CCOc1ccc(C2C(C(=O)c3ccco3)=C(O)C(=O)N2CCCn2ccnc2)cc1OC (stereo unspecified)	SUMO1 PPI mod 46.6
O=C(CCCN1C(=O)/C(=C\c2cccs2)SC1=S)Nc1ccc(O)cc1C(=O)O	none
COC(=O)c1sccc1NC(=O)c1ccc(C#N)cc1	Rpn11 block 60.8
CCOC(=O)N1CCC(NC(=O)c2ccccc2C(=O)O)CC1	SUMO1 PPI mod 42.9
O=C(Cc1ccc(Cl)cc1)Nc1ccc(-c2nnc(-c3ccco3)o2)cc1	none
COc1ccc(OC)c(-c2c3cc(O)c(=O)cc-3oc3cc(O)c(O)cc23)c1	DNMT1 inh 149.6, CSN inh 45.7
O=C(c1cc2c(s1)CCCC2)N1CCN(Cc2ccc3c(c2)OCO3)CC1	none
Cc1csc(=O)n1CC(=O)OCC(=O)Nc1cc([N+](=O)[O-])ccc1Cl	none
CCCCN1C(=O)C(=O)NC[C@@H]1CC1CCCCC1	SUMO1 PPI mod 44.7 (no result: DNMT1 inh, Rpn11 block)
Cc1ccc(C2/C(=C(\O)c3cnn(-c4ccccc4)c3C)C(=O)C(=O)N2CCN(C)C)o1 (stereo unspecified)	none
CC1CCN(Cc2c(O)ccc3c2O/C(=C\c2ccco2)C3=O)CC1	none
CC(=O)Nc1ccc(CN2C(=O)C(C)(C)ON=C2c2ccc(C(F)(F)F)cc2)cc1	none
O=C(NC(c1ccc(-c2ccccc2)cc1)c1cnccn1)C1CCN(CCCOc2ccccc2)CC1 (stereo unspecified)	none
Cc1ccc(S(=O)(=O)N[C@H](CNCc2ccccc2)C(C)C)cc1	none (no result: DNMT1 inh, Rpn11 block)
C#CCOCCOCCOCCNc1nc(N2CCN(C(=O)[C@H](CCCCN)n3cc(CN)nn3)CC2)nc(N2CCN(C(=O)[C@H](CCCCN)n3cc(CN)nn3)CC2)n1	CSN inh 38.8
COc1ccc(CCNC2=CC(=O)CCC2)cc1OC	none
O=C1NC[C@H](CCCCN2C[C@H](Cc3ccc(O)cc3)N(CCc3ccc(O)cc3)C(=O)C2=O)N(CC2CCCCC2)C1=O	none (no result: DNMT1 inh, Rpn11 block)
Cc1ccc(C(=O)c2ccccc2C(=O)OCC(=O)NC(=O)NC(C)(C)C)cc1	SUMO1 PPI mod 45
Cc1cnc(CNC(=O)c2csc([C@@H]3O[C@H](CO)[C@H](O)[C@H](O)[C@H]3O)n2)cn1	none
Clc1cccc(-c2nc3ccc(Br)cn3c2Cc2ccsc2)c1	SKN-1 block 36
O=CN1CCc2scc[n+]2-c2ccccc21	SKN-1 block 36.4
Cc1ccc(OCC(=O)Nc2sc3c(c2C#N)CC(C)(C)NC3(C)C)cc1	none
CCC(=O)Nc1ccc(S(=O)(=O)NC[C@H]2O[C@@H](n3cnc4c(=O)[nH]c(N)nc43)[C@H](O)[C@@H]2O)cc1	none
C[C@@H]1C=C[C@](Cc2ccccc2)(C(=O)NCC2CC2)N1C(=O)c1ccccc1	SKN-1 block 35
Clc1ccc(Cc2nc(-c3cccnc3)no2)cc1	SKN-1 block 41
CCOC(=O)c1ccc(NC(=O)c2ccccc2)cc1	none
O=C1Nc2ccc3sc4ccccc4c3c2C1=O	SUMO1 PPI mod 55.2
Cc1c(CC(=O)O)c(=O)oc2c(C)c(OCc3ccc(F)cc3F)ccc12	none
O=C(CCNS(=O)(=O)c1ccc(Br)cc1)NC1CCCCC1	none
C#CCOCCOCCOCCNc1nc(N2CCN(C(=O)C([C@@H](C)O)n3cc([C@@H](N)CCCCN)nn3)CC2)nc(N2CCN(C(=O)[C@H](CCCCN)n3cc([C@@H](N)[C@H](C)CC)nn3)CC2)n1 (stereo partly specified)	CSN inh 84.7
CN(C)S(=O)(=O)c1ccc2c(c1)C(=O)c1cc(S(=O)(=O)N(C)C)ccc1CC2	none
Cc1ccc(NC(=O)c2cc(-c3ccco3)on2)cc1C	SKN-1 block 36
CCOC(=O)C(CSCC(=O)c1ccc(Cl)cc1Cl)NC(=O)OC(C)(C)C (stereo unspecified)	SKN-1 block 36.1
COc1ccc(CN2C(=O)c3ccccc3C2c2nnnn2-c2ccc3c(c2)OCCO3)cc1 (stereo unspecified)	none (no result: DNMT1 inh, Rpn11 block)
CC1CCN(C(=O)CCNC(=O)Cn2cnc3sc4c(c3c2=O)CCCC4)CC1	CSN inh 125
Cc1noc(C)c1-c1ccc(C(=O)Nc2ccccc2)c2occc12	none
CCOc1ccc(N=Cc2ccc(N(C)C)cc2)c(O)c1	SKN-1 block 50.6
O=C(COc1ccc2c3c(c(=O)oc2c1)CCC3)Nc1ccccn1	SUMO1 PPI mod 50.8
CCN(CC)CCNC(=O)c1ccc2c(c1NCCO)C(=O)c1ccccc1C2=O	SKN-1 block 42.0
c1ccc(-n2cnc3ccccc32)nc1	none
O=C(Nc1nc2ccsc2c(=O)s1)c1ccco1	SUMO1 PPI mod 39.2
COc1ccc(NC(=O)c2sc(=O)n(Cc3cccc(C(F)(F)F)c3)c2C)cc1OC	none
Cc1nc2ccccc2nc1OCc1ccccc1	SKN-1 block 46.6
Brc1cccc(-c2nc3ccc(Br)cn3c2Cc2ccsc2)c1	SKN-1 block 47
CC(=O)Nc1cc(-c2ccc(N(C)C)cc2)cn2c(-c3ccc(F)cc3)cnc12	none
Cn1ccsc1=NC(=O)c1ccc(OC(F)(F)F)cc1	SKN-1 block 51.3
COCCCn1cc(CN2CC(N3CCN(C4CCN(C)CC4)CC3)CS2(=O)=O)nn1 (stereo unspecified)	none (no result: DNMT1 inh, Rpn11 block)
Nc1ccc2c(Cl)cc(Cl)cc2c1	SKN-1 block 63.0
CCOc1ccc(OCC)c(NC(=O)CSCCc2ccccn2)c1	none
CN(C)C(CNC(=O)CCc1nc2cc(Cl)ccc2n(Cc2ccccc2)c1=O)c1ccccc1 (stereo unspecified)	SKN-1 block 57
CCCS(=O)(=O)NC(=O)C1(C)CCCN(C(=O)c2c(OC)cccc2OC)C1 (stereo unspecified)	none
COc1cc(OC)cc(C(=O)/C=C2\Sc3ccccc3N2C)c1	none
O=C1c2ccccc2CCc2ccc(Br)cc21	SKN-1 block 35.8
CCOc1ccc(C(=O)Nc2cc(NC(=O)c3ccc(OCC)c(Cl)c3)cc(C(=O)O)c2)cc1Cl	CSN inh 48.8
Nc1ncc(-c2ccc(-c3ccccc3)cc2F)cc1-c1ccccc1F	SKN-1 block 40.4
Cc1noc(C)c1CCC(=O)NC1CCCN(Cc2ccc(Cl)cc2)C1 (stereo unspecified)	none
